Data: PMC6543826 (Bioorganic chemistry, 2018)
Where “and” joins values, the source holds several entries; their conditions need not be identical. Equal values may be shown once.

Tests used:
HCT-15 = assay: cells; type: cell-based
OVCAR-5 = assay: cells; type: cell-based
T-47D = assay: cells; type: cell-based
RXF 393 = assay: cells; type: cell-based
RPMI-8226 = assay: cells; type: cell-based
M14 = assay: cells; type: cell-based
SF-295 = assay: cells; type: cell-based
SK-MEL-28 = assay: cells; type: cell-based
A549/ATCC = assay: cells; type: cell-based
NCI-H322M = assay: cells; type: cell-based
SN12C = assay: cells; type: cell-based
UO-31 = assay: cells; type: cell-based
DU-145 = assay: cells; type: cell-based
ERK2 = ERK2 (Rattus norvegicus, UniProt P63086); assay: in vitro radioactive kinase assay, Ets-1 phosphorylation by ERK2; type: biochemical
Procedure, shortened: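 Activated rat ERK2 (2 nM) was tested with His-Ets-1 (1–138) at 28–30 °C in HEPES pH 7.5 buffer with 11 mM MgCl2, BSA and 5% DMSO. Reactions were started with [γ-32P]ATP (10 or 100 μM).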

NCI-H460 = assay: cells; type: cell-based
MALME-3M = assay: cells; type: cell-based
OVCAR-4 = assay: cells; type: cell-based
IGROV1 = assay: cells; type: cell-based
U251 = assay: cells; type: cell-based
MCF7 = assay: cells; type: cell-based
OVCAR-8 = assay: cells; type: cell-based
SW-620 = assay: cells; type: cell-based
SF-268 = assay: cells; type: cell-based
UACC-62 = assay: cells; type: cell-based
SNB-75 = assay: cells; type: cell-based
BT-549 = assay: cells; type: cell-based
SK-OV-3 = assay: cells; type: cell-based
HOP-92 = assay: cells; type: cell-based
NCI-H522 = assay: cells; type: cell-based
ERK1 = ERK1 (Homo sapiens, UniProt P27361); assay: in vitro radioactive kinase assay, Ets-1 phosphorylation by ERK1; type: biochemical; details: ERK1 IC50, 100 μM ATP, 10 μM Ets-1
Procedure, shortened: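 Radiometric assay at 28–30 °C in 25 mM HEPES pH 7.5, 50 mM KCl, 0.1 mM EDTA/EGTA, 2 mM DTT, 11 mM MgCl2, 10 μg mL−1 BSA and 5% DMSO (final). 2 nM activated ERK1 was used with 10 μM His-Ets-1 (1–138). Reactions were started with [γ-32P]ATP (10 or 100 μM). IC50 came from fitting rate versus inhibitor concentration to a hyperbolic decay equation.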

[1] = tested on: NCI-60 panel of tumor cell lines
KM 12 = assay: cells; type: cell-based

Sequence of ERK2 (P63086 whole entry): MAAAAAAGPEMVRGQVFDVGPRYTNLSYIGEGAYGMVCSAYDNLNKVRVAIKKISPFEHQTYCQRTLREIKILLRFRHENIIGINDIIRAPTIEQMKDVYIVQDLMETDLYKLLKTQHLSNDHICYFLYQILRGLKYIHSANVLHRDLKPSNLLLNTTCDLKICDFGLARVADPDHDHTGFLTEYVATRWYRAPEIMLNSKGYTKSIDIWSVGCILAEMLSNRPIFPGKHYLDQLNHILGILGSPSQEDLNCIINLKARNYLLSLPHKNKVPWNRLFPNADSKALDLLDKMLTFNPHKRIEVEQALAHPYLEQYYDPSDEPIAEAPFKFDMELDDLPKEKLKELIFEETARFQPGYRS
Sequence of ERK1 (P27361 whole entry, species assumed): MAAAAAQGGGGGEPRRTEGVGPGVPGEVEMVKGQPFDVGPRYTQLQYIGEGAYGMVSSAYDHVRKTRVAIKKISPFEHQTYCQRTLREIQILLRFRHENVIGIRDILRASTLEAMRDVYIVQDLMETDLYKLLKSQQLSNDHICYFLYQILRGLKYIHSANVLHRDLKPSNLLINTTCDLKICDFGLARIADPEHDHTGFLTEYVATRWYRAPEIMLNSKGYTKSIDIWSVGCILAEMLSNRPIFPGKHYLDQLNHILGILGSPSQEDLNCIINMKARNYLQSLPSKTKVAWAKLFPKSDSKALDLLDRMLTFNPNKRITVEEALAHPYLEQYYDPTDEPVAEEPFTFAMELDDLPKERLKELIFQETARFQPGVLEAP

Structure (SMILES): O=C1c2ccccc2C(=O)c2c1oc1c2c(=O)[nH]c2ccc(Cl)cc21 [3b, 2-Chloronaphtho[2′,3′:4,5]furo[3,2-c]quinoline-6,7,12(5H)-trione]
- Growth percent (G%) (HCT-15; HCT-15, 10^−5 M, 48 h): −31.10%
- TGI (HCT-15; HCT-15, five-dose): 0.51 µM
- GI50 (HCT-15; Homo sapiens, HCT-15): 210 nM
- CC50 (HCT-15; Homo sapiens, HCT-15, read-out: LC50): 2000 nM
- GI50 (OVCAR-5; Homo sapiens, OVCAR-5): 3.47 µM
- CC50 (OVCAR-5; Homo sapiens, OVCAR-5, read-out: LC50): 40.7 µM
- Growth percent (G%) (OVCAR-5; OVCAR-5, 10^−5 M, 48 h): 52.70%
- TGI (OVCAR-5; OVCAR-5, five-dose): 14.79 µM
- GI50 (T-47D; Homo sapiens, T47D): 260 nM
- CC50 (T-47D; Homo sapiens, T47D, read-out: LC50): 5.13 µM
- Growth percent (G%) (T-47D; T-47D, 10^−5 M, 48 h): −58.11%
- TGI (T-47D; T-47D, five-dose): 0.98 µM
- GI50 (RXF 393; Homo sapiens, RXF 393): 210 nM
- CC50 (RXF 393; Homo sapiens, RXF 393, read-out: LC50): 2510 nM
- Growth percent (G%) (RXF 393; RXF 393, 10^−5 M, 48 h): −46.34%
- TGI (RXF 393; RXF 393, five-dose): 0.58 µM
- GI50 (RPMI-8226; Homo sapiens, RPMI-8226): 390 nM
- CC50 (RPMI-8226; Homo sapiens, RPMI-8226, read-out: LC50): > 100 µM
- Growth percent (G%) (RPMI-8226; RPMI-8226, 10^−5 M, 48 h): 4.83%
- TGI (RPMI-8226; RPMI-8226, five-dose): 2.63 µM
- GI50 (M14; Homo sapiens, M14): 400 nM
- CC50 (M14; Homo sapiens, M14, read-out: LC50): 4.57 µM
- Growth percent (G%) (M14; M14, 10^−5 M, 48 h): 10.44%
- TGI (M14; M14, five-dose): 1.51 µM
- GI50 (SF-295; Homo sapiens, SF-295): 630 nM
- CC50 (SF-295; Homo sapiens, SF-295, read-out: LC50): 6.61 µM
- Growth percent (G%) (SF-295; SF-295, 10^−5 M, 48 h): −1.34%
- TGI (SF-295; SF-295, five-dose): 2.29 µM
- GI50 (SK-MEL-28; Homo sapiens, SK-MEL-28): 340 nM
- CC50 (SK-MEL-28; Homo sapiens, SK-MEL-28, read-out: LC50): 4.68 µM
- Growth percent (G%) (SK-MEL-28; SK-MEL-28, 10^−5 M, 48 h): −11.84%
- TGI (SK-MEL-28; SK-MEL-28, five-dose): 1.23 µM
- Growth percent (G%) (A549/ATCC; A549/ATCC, 10^−5 M, 48 h): −0.05%
- TGI (A549/ATCC; A549/ATCC, five-dose): 2.88 µM
- GI50 (A549/ATCC; Homo sapiens, A549): 1020 nM
- CC50 (A549/ATCC; Homo sapiens, A549, read-out: LC50): 8.32 µM
- Growth percent (G%) (NCI-H322M; 10^−5 M, 48 h): 13.98%
- GI50 (NCI-H322M; Homo sapiens): 320 nM
- CC50 (NCI-H322M; Homo sapiens, read-out: LC50): 7.24 µM
- TGI (NCI-H322M; five-dose): 1.45 µM
- Growth percent (G%) (SN12C; 10^−5 M, 48 h): −26.26%
- GI50 (SN12C; Homo sapiens): 200 nM
- CC50 (SN12C; Homo sapiens, read-out: LC50): 1350 nM
- TGI (SN12C; five-dose): 0.47 µM
- GI50 (UO-31; Homo sapiens, UO-31): 190 nM
- CC50 (UO-31; Homo sapiens, UO-31, read-out: LC50): 2510 nM
- Growth percent (G%) (UO-31; UO-31, 10^−5 M, 48 h): −54.91%
- TGI (UO-31; UO-31, five-dose): 0.60 µM
- Growth percent (G%) (DU-145; DU-145, 10^−5 M, 48 h): −45.39%
- TGI (DU-145; DU-145, five-dose): 0.78 µM
- GI50 (DU-145; Homo sapiens, DU-145): 280 nM
- CC50 (DU-145; Homo sapiens, DU-145, read-out: LC50): 12.3 µM
- effect of excess Ets-1 (100 μM) on inhibition of ERK2 (ERK2; 5 μM inhibitor, 100 μM vs 10 μM Ets-1, 100 μM ATP): did not rescue
- IC50 (ERK2; ERK2 IC50, 10 μM ATP): 200 ± 10 nM
- IC50 (ERK2; ERK2 IC50, 100 μM ATP, 10 μM Ets-1): 600 ± 100 nM
- IC50 (ERK2; ERK2 IC50 at 100 μM ATP /10mM Ets-1, Table 4, 100 μM ATP /10mM Ets-1): 600 ± 100 nM
- GI50 (NCI-H460; Homo sapiens, NCI-H460): 220 nM
- CC50 (NCI-H460; Homo sapiens, NCI-H460, read-out: LC50): 1480 nM
- Growth percent (G%) (NCI-H460; NCI-H460, 10^−5 M, 48 h): −69.73%
- TGI (NCI-H460; NCI-H460, five-dose): 0.49 µM
- GI50 (MALME-3M; Homo sapiens, Malme-3M): 230 nM
- CC50 (MALME-3M; Homo sapiens, Malme-3M, read-out: LC50): 850 nM
- Growth percent (G%) (MALME-3M; MALME-3M, 10^−5 M, 48 h): −51.66%
- GI50 (OVCAR-4; Homo sapiens, OVCAR-4): 170 nM
- CC50 (OVCAR-4; Homo sapiens, OVCAR-4, read-out: LC50): 1510 nM
- Growth percent (G%) (OVCAR-4; OVCAR-4, 10^−5 M, 48 h): −42.04%
- TGI (OVCAR-4; OVCAR-4, five-dose): 0.45 µM
- GI50 (IGROV1; Homo sapiens, IGROV-1): 220 nM
- CC50 (IGROV1; Homo sapiens, IGROV-1, read-out: LC50): 3.47 µM
- Growth percent (G%) (IGROV1; IGROV1, 10^−5 M, 48 h): −3.63%
- TGI (IGROV1; IGROV1, five-dose): 0.74 µM
- GI50 (U251; Homo sapiens, U-251): 270 nM
- CC50 (U251; Homo sapiens, U-251, read-out: LC50): 2820 nM
- Growth percent (G%) (U251; U251, 10^−5 M, 48 h): −77.55%
- TGI (U251; U251, five-dose): 0.76 µM
- GI50 (MCF7; Homo sapiens, MCF7): 230 nM
- CC50 (MCF7; Homo sapiens, MCF7, read-out: LC50): 18.6 µM
- Growth percent (G%) (MCF7; MCF7, 10^−5 M, 48 h): 0.70%
- TGI (MCF7; MCF7, five-dose): 1.05 µM
- GI50 (OVCAR-8; Homo sapiens, OVCAR-8): 390 nM
- CC50 (OVCAR-8; Homo sapiens, OVCAR-8, read-out: LC50): 30.2 µM
- Growth percent (G%) (OVCAR-8; OVCAR-8, 10^−5 M, 48 h): −27.45%
- TGI (OVCAR-8; OVCAR-8, five-dose): 2.29 µM
- GI50 (SW-620; Homo sapiens, SW-620): 330 nM
- CC50 (SW-620; Homo sapiens, SW-620, read-out: LC50): 7.59 µM
- Growth percent (G%) (SW-620; SW-620, 10^−5 M, 48 h): −53.04%
- TGI (SW-620; SW-620, five-dose): 1.00 µM
- GI50 (SF-268; Homo sapiens, SF-268): 460 nM
- CC50 (SF-268; Homo sapiens, SF-268, read-out: LC50): 49 µM
- Growth percent (G%) (SF-268; SF-268, 10^−5 M, 48 h): −31.69%
- TGI (SF-268; SF-268, five-dose): 3.98 µM
- GI50 (UACC-62; Homo sapiens, UACC-62): 280 nM
- CC50 (UACC-62; Homo sapiens, UACC-62, read-out: LC50): 3.98 µM
- Growth percent (G%) (UACC-62; UACC-62, 10^−5 M, 48 h): 75.08%
- TGI (UACC-62; UACC-62, five-dose): 1.15 µM
- GI50 (SNB-75; Homo sapiens, SNB-75): 160 nM
- CC50 (SNB-75; Homo sapiens, SNB-75, read-out: LC50): 1290 nM
- Growth percent (G%) (SNB-75; SNB-75, 10^−5 M, 48 h): −9.01%
- TGI (SNB-75; SNB-75, five-dose): 0.42 µM
- Growth percent (G%) (BT-549; BT-549, 10^−5 M, 48 h): 37.99%
- TGI (BT-549; BT-549, five-dose): 1.32 µM
- GI50 (BT-549; Homo sapiens, BT-549): 300 nM
- CC50 (BT-549; Homo sapiens, BT-549, read-out: LC50): 6.76 µM
- GI50 (SK-OV-3; Homo sapiens, SK-OV-3): 350 nM
- CC50 (SK-OV-3; Homo sapiens, SK-OV-3, read-out: LC50): 5.62 µM
- Growth percent (G%) (SK-OV-3; SK-OV-3, 10^−5 M, 48 h): 1.64%
- TGI (SK-OV-3; SK-OV-3, five-dose): 1.78 µM
- Growth percent (G%) (HOP-92; HOP-92, 10^−5 M, 48 h): −37.24%
- TGI (HOP-92; HOP-92, five-dose): 0.39 µM
- GI50 (HOP-92; Homo sapiens, HOP-92): 150 nM
- CC50 (HOP-92; Homo sapiens, HOP-92, read-out: LC50): 1000 nM
- GI50 (NCI-H522; Homo sapiens, NCI-H522): 320 nM
- CC50 (NCI-H522; Homo sapiens, NCI-H522, read-out: LC50): 8.13 µM
- Growth percent (G%) (NCI-H522; NCI-H522, 10^−5 M, 48 h): −16.76%
- TGI (NCI-H522; NCI-H522, five-dose): 1.38 µM
- IC50 (ERK1): 500 ± 90 nM
- Average G% ([1]; average over tested NCI-60 cell lines, 10^−5 M (10 μM), 48 h): −4.7% and −4.5% and −4.69%
- TGI values, range over all cell lines ([1]; five-dose): 0.35 to 27.54 µM
- TGI, average ([1]; five-dose): 1.02 µM
- GI50 (KM 12; Homo sapiens, KM12): 450 nM
- CC50 (KM 12; Homo sapiens, KM12, read-out: LC50): 27.5 µM
- Growth percent (G%) (KM 12; KM 12, 10^−5 M, 48 h): 0.12%
- TGI (KM 12; KM 12, five-dose): 3.02 µM
